From ChEMBL document CHEMBL3124806, “Imidazopyridine-fused [1,3]-diazepinones: synthesis and antiproliferative activity” (Eur J Med Chem, 2014)

Assays:
Assay type in all cases: functional
SK-MEL-5 = assay: Cytotoxicity against human SK-MEL-5 cells assessed as cell growth at 10 uM after 48 hrs by SRB assay relative to untreated control; conditions: SK-MEL-5, 48 h, read-out: Activity
In short: (§1)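 NCI-60 single-dose screen. Compounds were added to the cultures at 10 μM and incubated for 48 h. The end point was sulforhodamine B protein staining read spectrophotometrically. Growth is reported as percent of untreated control cells.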

MDA-MB-231 = assay: Cytotoxicity against human MDA-MB-231 cells assessed as cell growth at 10 uM after 48 hrs by SRB assay relative to untreated control; conditions: MDA-MB-231, 48 h, read-out: Activity
In short: (§2)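 NCI-60 one-dose screen: each agent added at 10 µM, cultures incubated 48 h. Endpoint by sulforhodamine B protein-binding dye read spectrophotometrically; growth expressed as percent of untreated control cells.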

[1] = Cytotoxicity against human OVCAR5 cells assessed as cell growth at 10 uM after 48 hrs by SRB assay relative to untreated control; conditions: OVCAR-5, 48 h, read-out: Activity; in short: as §2
MDA-MB-435 = assay: Cytotoxicity against human MDA-MB-435 cells assessed as cell growth at 10 uM after 48 hrs by SRB assay relative to untreated control; conditions: MDA-MB-435, 48 h, read-out: Activity; in short: as §2
OVCAR-8 = assay: Cytotoxicity against human OVCAR8 cells assessed as cell growth at 10 uM after 48 hrs by SRB assay relative to untreated control; conditions: OVCAR-8, 48 h, read-out: Activity; in short: as §2
CCRF-CEM = assay: Cytotoxicity against human CCRF-CEM cells assessed as cell growth at 10 uM after 48 hrs by SRB assay relative to untreated control; conditions: read-out: Activity
In short: (§3)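 NCI-60 panel screen at a single concentration of 10 μM with 48 h incubation. Cell density measured by sulforhodamine B protein-binding dye and read spectrophotometrically. Growth expressed as percent of untreated control cells.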

MCF7 = assay: Cytotoxicity against human MCF7 cells assessed as cell growth at 10 uM after 48 hrs by SRB assay relative to untreated control; conditions: MCF7, 48 h, read-out: Activity; in short: as §3
SNB-19 = assay: Cytotoxicity against human SNB19 cells assessed as cell growth at 10 uM after 48 hrs by SRB assay relative to untreated control; conditions: SNB-19, 48 h, read-out: Activity; in short: as §1
SN12C = assay: Cytotoxicity against human SN12C cells assessed as cell growth at 10 uM after 48 hrs by SRB assay relative to untreated control; conditions: read-out: Activity; in short: as §1
SK-MEL-2 = assay: Cytotoxicity against human SK-MEL-2 cells assessed as cell growth at 10 uM after 48 hrs by SRB assay relative to untreated control; conditions: SK-MEL-2, 48 h, read-out: Activity; in short: as §2
NCI-H522 = assay: Cytotoxicity against human NCI-H522 cells assessed as cell growth at 10 uM after 48 hrs by SRB assay relative to untreated control; conditions: NCI-H522, 48 h, read-out: Activity; in short: as §2
HCC 2998 = assay: Cytotoxicity against human HCC2998 cells assessed as cell growth at 10 uM after 48 hrs by SRB assay relative to untreated control; conditions: HCC 2998, 48 h, read-out: Activity; in short: as §3
MDA-MB-468 = assay: Cytotoxicity against human MDA-MB-468 cells assessed as cell growth at 10 uM after 48 hrs by SRB assay relative to untreated control; conditions: MDA-MB-468, 48 h, read-out: Activity; in short: as §2
IGROV-1 = assay: Cytotoxicity against human IGROV1 cells assessed as cell growth at 10 uM after 48 hrs by SRB assay relative to untreated control; conditions: IGROV-1, 48 h, read-out: Activity; in short: as §3
ACHN = assay: Cytotoxicity against human ACHN cells assessed as cell growth at 10 uM after 48 hrs by SRB assay relative to untreated control; conditions: read-out: Activity; in short: as §3
HL-60(TB) = assay: Cytotoxicity against human HL-60(TB) cells assessed as cell growth at 10 uM after 48 hrs by SRB assay relative to untreated control; conditions: HL-60, 48 h, read-out: Activity
In short: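 NCI-60 human tumour cell line panel; a single 10 µM concentration was added to the cultures and incubated 48 h. Endpoint was sulforhodamine B protein-binding dye read spectrophotometrically, with growth reported as percent of untreated control cells.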

TK-10 = assay: Cytotoxicity against human TK10 cells assessed as cell growth at 10 uM after 48 hrs by SRB assay relative to untreated control; conditions: TK-10, 48 h, read-out: Activity; in short: as §1
[2] = Cytotoxicity against human UO31 cells assessed as cell growth at 10 uM after 48 hrs by SRB assay relative to untreated control; conditions: UO-31, 48 h, read-out: Activity; in short: as §1
CAKI-1 = assay: Cytotoxicity against human Caki1 cells assessed as cell growth at 10 uM after 48 hrs by SRB assay relative to untreated control; conditions: CAKI-1, 48 h, read-out: Activity; in short: as §3
HT-29 = assay: Cytotoxicity against human HT-29 cells assessed as cell growth at 10 uM after 48 hrs by SRB assay relative to untreated control; conditions: HT-29, 48 h, read-out: Activity; in short: as §3
A549 = assay: Cytotoxicity against human A549 cells assessed as cell growth at 10 uM after 48 hrs by SRB assay relative to untreated control; conditions: A549, 48 h, read-out: Activity; in short: as §3
SF-539 = assay: Cytotoxicity against human SF539 cells assessed as cell growth at 10 uM after 48 hrs by SRB assay relative to untreated control; conditions: SF-539, 48 h, read-out: Activity; in short: as §2
SK-MEL-28 = assay: Cytotoxicity against human SK-MEL-28 cells assessed as cell growth at 10 uM after 48 hrs by SRB assay relative to untreated control; conditions: SK-MEL-28, 48 h, read-out: Activity; in short: as §1
NCI-H226 = assay: Cytotoxicity against human NCI-H226 cells assessed as cell growth at 10 uM after 48 hrs by SRB assay relative to untreated control; conditions: NCI-H226, 48 h, read-out: Activity; in short: as §2
RPMI-8226 = assay: Cytotoxicity against human RPMI8226 cells assessed as cell growth at 10 uM after 48 hrs by SRB assay relative to untreated control; conditions: RPMI-8226, 48 h, read-out: Activity; in short: as §2
M14 = assay: Cytotoxicity against human M14 cells assessed as cell growth at 10 uM after 48 hrs by SRB assay relative to untreated control; conditions: M14, 48 h, read-out: Activity; in short: as §3
NCI-H460 = assay: Cytotoxicity against human NCI-H460 cells assessed as cell growth at 10 uM after 48 hrs by SRB assay relative to untreated control; conditions: NCI-H460, 48 h, read-out: Activity; in short: as §2

O=C1Nc2nc3ccccn3c2C(=O)[C@H](Cc2ccccc2)N1
growth at 10 µM (SK-MEL-5): 97.2%
growth at 10 µM (MDA-MB-231): 106%
growth at 10 µM [1]: 95%
growth at 10 µM (MDA-MB-435): 96.4%
growth at 10 µM (OVCAR-8): 95.8%
growth at 10 µM (CCRF-CEM): 113%
growth at 10 µM (MCF7): 95.7%
growth at 10 µM (SNB-19): 103%
growth at 10 µM (SN12C): 105%
growth at 10 µM (SK-MEL-2): 113%
growth at 10 µM (NCI-H522): 94%
growth at 10 µM (HCC 2998): 97.5%
growth at 10 µM (MDA-MB-468): 98.4%
growth at 10 µM (IGROV-1): 109%
growth at 10 µM (ACHN): 97%
growth at 10 µM (HL-60(TB)): 116%
growth at 10 µM (TK-10): 99.8%
growth at 10 µM [2]: 90.2%
growth at 10 µM (CAKI-1): 96.2%
growth at 10 µM (HT-29): 106%
growth at 10 µM (A549): 98.6%
growth at 10 µM (SF-539): 95.9%
growth at 10 µM (SK-MEL-28): 114%
growth at 10 µM (NCI-H226): 104%
growth at 10 µM (RPMI-8226): 105%
growth at 10 µM (M14): 93%
growth at 10 µM (NCI-H460): 103%

COc1ccc(C2=Nc3nc4ccccn4c3C(=O)[C@H](Cc3ccccc3)N2)cc1
growth at 10 µM (SK-MEL-5): 104%
growth at 10 µM (MDA-MB-231): 121%
growth at 10 µM [1]: 107%
growth at 10 µM (MDA-MB-435): 51.4%
growth at 10 µM (OVCAR-8): 91.4%
growth at 10 µM (CCRF-CEM): 99.4%
growth at 10 µM (MCF7): 90.1%
growth at 10 µM (SNB-19): 103%
growth at 10 µM (SN12C): 113%
growth at 10 µM (SK-MEL-2): 106%
growth at 10 µM (NCI-H522): 94.7%
growth at 10 µM (HCC 2998): 96.4%
growth at 10 µM (MDA-MB-468): 98.5%
growth at 10 µM (IGROV-1): 107%
growth at 10 µM (ACHN): 101%
growth at 10 µM (TK-10): 133%
growth at 10 µM [2]: 83.5%
growth at 10 µM (CAKI-1): 87.7%
growth at 10 µM (HT-29): 117%
growth at 10 µM (A549): 109%
growth at 10 µM (SF-539): 97.2%
growth at 10 µM (SK-MEL-28): 98.1%
growth at 10 µM (NCI-H226): 98.6%
growth at 10 µM (RPMI-8226): 98.1%
growth at 10 µM (M14): 98.3%
growth at 10 µM (NCI-H460): 104%

Cc1ccc(C2=Nc3nc4ccccn4c3C(=O)[C@@H]3CCCN23)cc1
growth at 10 µM (SK-MEL-5): 92.5%
growth at 10 µM (MDA-MB-231): 93.8%
growth at 10 µM [1]: 91.1%
growth at 10 µM (MDA-MB-435): 91.1%
growth at 10 µM (OVCAR-8): 98.1%
growth at 10 µM (CCRF-CEM): 50.2%
growth at 10 µM (MCF7): 89%
growth at 10 µM (SNB-19): 92.2%
growth at 10 µM (SN12C): 101%
growth at 10 µM (SK-MEL-2): 105%
growth at 10 µM (NCI-H522): 102%
growth at 10 µM (HCC 2998): 99.4%
growth at 10 µM (MDA-MB-468): 94.8%
growth at 10 µM (IGROV-1): 99.7%
growth at 10 µM (ACHN): 93.9%
growth at 10 µM (HL-60(TB)): 125%
growth at 10 µM (TK-10): 110%
growth at 10 µM [2]: 80.3%
growth at 10 µM (CAKI-1): 91.8%
growth at 10 µM (HT-29): 101%
growth at 10 µM (A549): 92.7%
growth at 10 µM (SF-539): 92.5%
growth at 10 µM (SK-MEL-28): 108%
growth at 10 µM (NCI-H226): 86.5%
growth at 10 µM (RPMI-8226): 105%
growth at 10 µM (M14): 94.8%
growth at 10 µM (NCI-H460): 102%

Cc1ccccc1C1=Nc2nc3ccccn3c2C(=O)[C@H](Cc2ccccc2)N1
growth at 10 µM (SK-MEL-5): 103%
growth at 10 µM (MDA-MB-231): 104%
growth at 10 µM [1]: 101%
growth at 10 µM (MDA-MB-435): 98.8%
growth at 10 µM (OVCAR-8): 92.8%
growth at 10 µM (CCRF-CEM): 105%
growth at 10 µM (MCF7): 84.9%
growth at 10 µM (SNB-19): 109%
growth at 10 µM (SN12C): 107%
growth at 10 µM (SK-MEL-2): 115%
growth at 10 µM (NCI-H522): 121%
growth at 10 µM (HCC 2998): 99.9%
growth at 10 µM (MDA-MB-468): 104%
growth at 10 µM (IGROV-1): 108%
growth at 10 µM (ACHN): 94.5%
growth at 10 µM (HL-60(TB)): 125%
growth at 10 µM (TK-10): 138%
growth at 10 µM [2]: 80.6%
growth at 10 µM (CAKI-1): 88.8%
growth at 10 µM (HT-29): 115%
growth at 10 µM (A549): 91.7%
growth at 10 µM (SF-539): 99.4%
growth at 10 µM (SK-MEL-28): 113%
growth at 10 µM (NCI-H226): 99%
growth at 10 µM (RPMI-8226): 98.4%
growth at 10 µM (M14): 102%
growth at 10 µM (NCI-H460): 103%
